{"source": "paper PMC3985758", "about": "(ACS Chemical Biology, 2014)", "key": {"[1]": {"test_system": "T47D ductal carcinoma cell line", "assay": "Concentration-response proliferation assay, colloidal vs monomeric formulation", "format": "cell-based", "how_it_was_run": "(§1)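 Cells seeded at 10,000 cells/cm2 and left to adhere overnight, then dosed in RPMI 1640 with 10% charcoal-stripped FBS. Colloidal formulation: DMSO stock diluted 1000-fold into medium (0.1% DMSO). Monomeric formulation: stock diluted 10-fold in DMSO, then into medium giving 1% DMSO and 0.025% v/v polysorbate 80. Vehicle controls made the same way. Medium refreshed every 12 h over 72 h; cells washed; proliferation by MTS or DAPI nuclei counts, relative to untreated.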"}, "[2]": {"settings": "known aggregators; not among compounds measured by DLS here; cited from earlier work"}, "MCF7": {"test_system": "MCF7", "assay": "Concentration-response proliferation assay, colloidal vs monomeric formulation", "format": "cell-based", "how_it_was_run": "as §1"}, "BT474": {"test_system": "BT474", "assay": "Concentration-response proliferation assay, colloidal vs monomeric formulation", "format": "cell-based", "how_it_was_run": "as §1"}, "MDA-MB-231 cells": {"test_system": "MDA-MB-231 cells", "assay": "Concentration-response proliferation assay", "format": "cell-based", "how_it_was_run": "as §1"}, "MCF7 cells": {"test_system": "MCF7 cells", "settings": "cited from earlier work"}}, "data": [{"smiles": "C[C@@H](Oc1cc(-c2cnn(C3CCNCC3)c2)cnc1N)c1c(Cl)ccc(F)c1Cl", "note": "[Crizotinib, crizotinib]", "values": [{"measurement": "concentration at which antiproliferative activity is lost", "setting": "[1]", "result": 10, "unit": "µM"}, {"measurement": "CAC (critical aggregation concentration)", "setting": "[2]", "result": 19.3, "unit": "µM"}]}, {"smiles": "C[C@]12CC[C@@H]3c4ccc(O)cc4C[C@@H](CCCCCCCCC[S+]([O-])CCCC(F)(F)C(F)(F)F)[C@H]3[C@@H]1CC[C@@H]2O", "note": "(stereo partly drawn) [Fulvestrant]", "values": [{"measurement": "concentration at which loss of activity is observed", "setting": "MCF7", "result": "≥ 1", "unit": "µM"}, {"measurement": "concentration at which loss of activity is observed", "setting": "BT474", "result": "≥ 1", "unit": "µM"}]}, {"smiles": "CNC(=O)c1cc(Oc2ccc(NC(=O)Nc3ccc(Cl)c(C(F)(F)F)c3)cc2)ccn1", "note": "[Sorafenib, sorafenib]", "values": [{"measurement": "inhibition of cell proliferation", "setting": "MDA-MB-231 cells; 10 μM, colloidal formulation (0.1% DMSO, no UP 80), 72 h", "result": "almost entirely eliminated"}, {"measurement": "inhibition at 10 µM", "setting": "MDA-MB-231 cells; Homo sapiens, MDA-MB-231, 72 h, read-out: inhibition of proliferation", "result": "~90", "unit": "%"}, {"measurement": "concentration at which loss of activity is observed", "setting": "MDA-MB-231 cells; colloidal formulation, MDA-MB-231", "result": "≥ 10", "unit": "µM"}, {"measurement": "CAC (critical aggregation concentration)", "setting": "[2]", "result": 3.5, "unit": "µM"}]}, {"smiles": "O=c1c(-c2ccc(O)cc2)coc2cc(O)cc(O)c12", "note": "[Genistein]", "values": [{"measurement": "concentration of maximum activity of bell-shaped curve", "setting": "MCF7 cells", "result": 50, "unit": "µM"}]}]}
